The record followed here is ChEMBL document CHEMBL4145462, “Nitrogen-containing ecdysteroid derivatives vs. multi-drug resistance in cancer: Preparation and antitumor activity of oximes, oxime ethers and a lactam” (Eur J Med Chem, 2018).

By IC50 is commonly meant the midpoint of a concentration-inhibition curve. Read a low IC50 as greater potency. Broadly, the inhibition is the share of the control response that was lost under treatment.

Test system in one series: not listed separately
Nature of the series: Synergistic cytotoxicity against mouse L5178 cells assessed as combination index at ED50 using 37.5:1 test compound to doxorubicin ratio after 48 hrs by MTT-based checkerboard microplate method.
Conditions: not given
Format: functional. In a few lines: (§1)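 Checkerboard microplate combinations of compound with doxorubicin at constant molar ratios. 5 × 10^4 cells/well in McCoy's 5A, 48 h at 37°C, 5% CO2. MTT added to 0.5 mg/mL final for 4 h, SDS/HCl overnight, OD read at 540 and 630 nm. Combination indices derived per ratio for 50%, 75% and 90% growth inhibition by median-effect analysis.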
With `CC(C)(O)CC[C@H]1OC(C)(C)O[C@]1(C)[C@H]1CC=C2C3=C/C(=N/OC(C)(C)C)[C@@H]4C[C@H]5OC(C)(C)O[C@H]5C[C@]4(C)[C@H]3CC[C@@]21C`, the CI is given as 0.53.

With `CCO/N=C1/C=C2C3=CC[C@H]([C@@]4(C)OC(C)(C)O[C@@H]4CCC(C)(C)O)[C@@]3(C)CC[C@@H]2[C@@]2(C)C[C@@H]3OC(C)(C)O[C@@H]3C[C@@H]12`, the CI worked out at 0.72.

Test system in the next series: not listed separately
Briefly: Synergistic cytotoxicity against mouse L5178 cells expressing human ABCB1 assessed as combination index at ED75 using 30:1 test compound to doxorubicin ratio after 48 hrs by MTT-based checkerboard microplate method. Format: functional.
Conditions: not given
In a few lines: as §1
For the compound `CC(C)(O)CC[C@H]1OC(C)(C)O[C@]1(C)[C@H]1CC=C2C3=C/C(=N/OC(C)(C)C)[C@@H]4C[C@H]5OC(C)(C)O[C@H]5C[C@]4(C)[C@H]3CC[C@@]21C`, the CI stood at 0.32.

Consider `CCO/N=C1/C=C2C3=CC[C@H]([C@@]4(C)OC(C)(C)O[C@@H]4CCC(C)(C)O)[C@@]3(C)CC[C@@H]2[C@@]2(C)C[C@@H]3OC(C)(C)O[C@@H]3C[C@@H]12`, for which the CI was found to be 0.2.

Test system in another series: not listed separately
Nature of the series: Synergistic cytotoxicity against mouse L5178 cells assessed as combination index at ED90 using 37.5:1 test compound to doxorubicin ratio after 48 hrs by MTT-based checkerboard microplate method. Format: functional.
Conditions: not given
In a few lines: as §1
In the case of `CC(C)(O)CC[C@H]1OC(C)(C)O[C@]1(C)[C@H]1CC=C2C3=C/C(=N/OC(C)(C)C)[C@@H]4C[C@H]5OC(C)(C)O[C@H]5C[C@]4(C)[C@H]3CC[C@@]21C`, the CI is listed as 0.66.

For `CCO/N=C1/C=C2C3=CC[C@H]([C@@]4(C)OC(C)(C)O[C@@H]4CCC(C)(C)O)[C@@]3(C)CC[C@@H]2[C@@]2(C)C[C@@H]3OC(C)(C)O[C@@H]3C[C@@H]12`, the CI was determined as 0.6.

Test system in another series: not listed separately
Nature of the series: Synergistic cytotoxicity against mouse L5178 cells assessed as combination index at ED50 using 300:1 test compound to doxorubicin ratio after 48 hrs by MTT-based checkerboard microplate method. Format: functional.
Conditions: not given
In a few lines: as §1
For `CC(C)(O)CC[C@H]1OC(C)(C)O[C@]1(C)[C@H]1CC=C2C3=C/C(=N/OC(C)(C)C)[C@@H]4C[C@H]5OC(C)(C)O[C@H]5C[C@]4(C)[C@H]3CC[C@@]21C`, the CI stood at 1.05.

For the compound `CCO/N=C1/C=C2C3=CC[C@H]([C@@]4(C)OC(C)(C)O[C@@H]4CCC(C)(C)O)[C@@]3(C)CC[C@@H]2[C@@]2(C)C[C@@H]3OC(C)(C)O[C@@H]3C[C@@H]12`, the CI is given as 0.59.

Test system in a further series: not listed separately
Nature of the series: Synergistic cytotoxicity against mouse L5178 cells expressing human ABCB1 assessed as combination index at ED90 using 15:1 test compound to doxorubicin ratio after 48 hrs by MTT-based checkerboard microplate method. Format: functional.
Conditions: not given
In a few lines:
as §1
On to `CC(C)(O)CC[C@H]1OC(C)(C)O[C@]1(C)[C@H]1CC=C2C3=C/C(=N/OC(C)(C)C)[C@@H]4C[C@H]5OC(C)(C)O[C@H]5C[C@]4(C)[C@H]3CC[C@@]21C`, for which the CI is given as 0.33.

Take `CCO/N=C1/C=C2C3=CC[C@H]([C@@]4(C)OC(C)(C)O[C@@H]4CCC(C)(C)O)[C@@]3(C)CC[C@@H]2[C@@]2(C)C[C@@H]3OC(C)(C)O[C@@H]3C[C@@H]12`: the CI stood at 0.18.

Test system in the next series: not listed separately
Nature of the series: Synergistic cytotoxicity against mouse L5178 cells expressing human ABCB1 assessed as combination index at ED50 using 3.75:1 test compound to doxorubicin ratio after 48 hrs by MTT-based checkerboard microplate method.
Conditions: not given
Format: functional. An outline of the steps:
as §1
On to `CC(C)(O)CC[C@H]1OC(C)(C)O[C@]1(C)[C@H]1CC=C2C3=C/C(=N/OC(C)(C)C)[C@@H]4C[C@H]5OC(C)(C)O[C@H]5C[C@]4(C)[C@H]3CC[C@@]21C`, for which the CI was 0.42.

In the case of `CCO/N=C1/C=C2C3=CC[C@H]([C@@]4(C)OC(C)(C)O[C@@H]4CCC(C)(C)O)[C@@]3(C)CC[C@@H]2[C@@]2(C)C[C@@H]3OC(C)(C)O[C@@H]3C[C@@H]12`, the CI was 0.25.

Test system in the next series: not listed separately
Nature of the series: Synergistic cytotoxicity against mouse L5178 cells expressing human ABCB1 assessed as combination index at ED50 using 60:1 test compound to doxorubicin ratio after 48 hrs by MTT-based checkerboard microplate method.
Conditions: not given
Format: functional. In a few lines:
as §1
As to `CC(C)(O)CC[C@H]1OC(C)(C)O[C@]1(C)[C@H]1CC=C2C3=C/C(=N/OC(C)(C)C)[C@@H]4C[C@H]5OC(C)(C)O[C@H]5C[C@]4(C)[C@H]3CC[C@@]21C`, the CI came out at 0.47.

As to `CCO/N=C1/C=C2C3=CC[C@H]([C@@]4(C)OC(C)(C)O[C@@H]4CCC(C)(C)O)[C@@]3(C)CC[C@@H]2[C@@]2(C)C[C@@H]3OC(C)(C)O[C@@H]3C[C@@H]12`, the CI is on record as 0.36.

Test system in another series: not listed separately
Nature of the series: Cytotoxicity against mouse L5178 cells after 48 hrs by MTT assay. In kind it is functional, cell-based. The note with it: L5178, 48 h. In a few lines:
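Parental mouse lymphoma L5178 and the MDR line made by pHa MDR1/A retrovirus transfection, selected with 60 µg/L colchicine. Grown in McCoy's 5A with horse serum at 37°C, 5% CO2. 5 x 10^4 cells/well, serial compound dilutions, 48 h. MTT added to 0.5 mg/mL final for 4 h, then 10% SDS in 0.01 M HCl overnight, OD read at 540 and 630 nm. IC50 taken as median cytotoxic activity (Dm) from control lanes of checkerboard plates, n=2.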
Background: Formazan colour is commonly taken as a measure of viable cells.
In the case of `CC(C)(O)CC[C@H]1OC(C)(C)O[C@]1(C)[C@H]1CC=C2C3=C/C(=N/OC(C)(C)C)[C@@H]4C[C@H]5OC(C)(C)O[C@H]5C[C@]4(C)[C@H]3CC[C@@]21C`, the IC50 was 63.2 µM.

As to `CCO/N=C1/C=C2C3=CC[C@H]([C@@]4(C)OC(C)(C)O[C@@H]4CCC(C)(C)O)[C@@]3(C)CC[C@@H]2[C@@]2(C)C[C@@H]3OC(C)(C)O[C@@H]3C[C@@H]12`, the midpoint of inhibition, the IC50, lay at 53.2 µM.

Test system in the next series: not listed separately
Nature of the series: Synergistic cytotoxicity against mouse L5178 cells assessed as combination index at ED75 using 150:1 test compound to doxorubicin ratio after 48 hrs by MTT-based checkerboard microplate method. Format: functional.
Conditions: not given
An outline of the steps: as §1
With `CC(C)(O)CC[C@H]1OC(C)(C)O[C@]1(C)[C@H]1CC=C2C3=C/C(=N/OC(C)(C)C)[C@@H]4C[C@H]5OC(C)(C)O[C@H]5C[C@]4(C)[C@H]3CC[C@@]21C`, the CI is reported as 0.63.

Turning to `CCO/N=C1/C=C2C3=CC[C@H]([C@@]4(C)OC(C)(C)O[C@@H]4CCC(C)(C)O)[C@@]3(C)CC[C@@H]2[C@@]2(C)C[C@@H]3OC(C)(C)O[C@@H]3C[C@@H]12`, the CI turned out to be 0.48.

The target of a further series is ABCB1 (P-glycoprotein) (Homo sapiens, UniProt P08183). Briefly: Inhibition of human ABCB1 expressed in mouse L5178 cells assessed as increase in rhodamine-123 accumulation at 2 uM after 10 mins by flow cytometric analysis relative to control. The following applies: mouse L5178 cells expressing human ABCB1, probe rhodamine-123. Format: cell-based. In a few lines: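 Cells at 2 × 10^6/mL were preincubated 10 min with compound. Rhodamine 123 then added to 5.2 µM final, 20 min at 37 °C. Cells washed twice in PBS, resuspended and read by flow cytometry. Percent inhibition was scaled between MDR-cell accumulation (0%) and parental L5178 accumulation (100%). Controls: 100 nM tariquidar (positive) and 2% DMSO (negative).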
Chain of ABCB1 (P-glycoprotein) (P08183 whole entry): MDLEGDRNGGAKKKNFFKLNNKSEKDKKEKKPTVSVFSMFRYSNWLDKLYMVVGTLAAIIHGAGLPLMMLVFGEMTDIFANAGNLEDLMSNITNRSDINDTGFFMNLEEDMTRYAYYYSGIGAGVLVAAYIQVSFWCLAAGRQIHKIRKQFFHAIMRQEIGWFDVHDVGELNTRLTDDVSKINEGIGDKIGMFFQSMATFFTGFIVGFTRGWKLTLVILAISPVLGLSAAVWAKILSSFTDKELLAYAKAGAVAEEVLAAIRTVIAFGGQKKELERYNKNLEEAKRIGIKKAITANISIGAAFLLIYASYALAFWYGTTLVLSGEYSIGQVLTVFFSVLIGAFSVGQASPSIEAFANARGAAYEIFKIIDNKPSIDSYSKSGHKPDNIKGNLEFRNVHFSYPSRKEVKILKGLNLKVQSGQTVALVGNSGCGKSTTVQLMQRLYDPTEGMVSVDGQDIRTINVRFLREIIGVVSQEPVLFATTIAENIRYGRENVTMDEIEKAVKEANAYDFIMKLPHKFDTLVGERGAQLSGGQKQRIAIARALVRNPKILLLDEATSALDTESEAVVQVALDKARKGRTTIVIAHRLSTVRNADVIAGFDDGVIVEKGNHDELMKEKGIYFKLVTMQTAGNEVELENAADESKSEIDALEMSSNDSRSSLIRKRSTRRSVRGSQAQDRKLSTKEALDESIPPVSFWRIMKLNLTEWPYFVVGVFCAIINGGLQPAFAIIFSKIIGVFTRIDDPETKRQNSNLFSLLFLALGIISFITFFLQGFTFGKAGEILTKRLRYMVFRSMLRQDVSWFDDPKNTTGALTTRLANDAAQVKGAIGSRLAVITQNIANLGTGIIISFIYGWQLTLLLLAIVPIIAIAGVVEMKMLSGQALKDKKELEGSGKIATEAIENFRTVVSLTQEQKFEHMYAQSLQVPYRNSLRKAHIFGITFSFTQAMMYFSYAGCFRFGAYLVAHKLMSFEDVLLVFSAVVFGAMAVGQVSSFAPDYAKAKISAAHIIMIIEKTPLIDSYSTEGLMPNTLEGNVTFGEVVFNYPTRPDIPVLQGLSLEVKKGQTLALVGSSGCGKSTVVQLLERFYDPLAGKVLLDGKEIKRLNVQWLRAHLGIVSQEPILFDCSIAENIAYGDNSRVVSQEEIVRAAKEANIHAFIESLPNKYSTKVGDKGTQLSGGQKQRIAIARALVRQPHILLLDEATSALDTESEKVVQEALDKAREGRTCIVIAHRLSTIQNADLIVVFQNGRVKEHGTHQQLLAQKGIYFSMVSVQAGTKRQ
(In general: Flow cytometry measures light scatter and fluorescence of single cells or particles in a stream.)
Regarding `CC(C)(O)CC[C@H]1OC(C)(C)O[C@]1(C)[C@H]1CC=C2C3=C/C(=N/OC(C)(C)C)[C@@H]4C[C@H]5OC(C)(C)O[C@H]5C[C@]4(C)[C@H]3CC[C@@]21C`, the inhibition at 10 min, 2 µM is 59%.

Regarding `CCO/N=C1/C=C2C3=CC[C@H]([C@@]4(C)OC(C)(C)O[C@@H]4CCC(C)(C)O)[C@@]3(C)CC[C@@H]2[C@@]2(C)C[C@@H]3OC(C)(C)O[C@@H]3C[C@@H]12`, the inhibition at 10 min, 2 µM was 56.4%.
